Assay results gathered from unrelated publications.
Target: NUAK family SNF1-like kinase 2 (NUAK2, Homo sapiens, UniProt Q9H093)
Residues used in one study (Q9H093 1-628): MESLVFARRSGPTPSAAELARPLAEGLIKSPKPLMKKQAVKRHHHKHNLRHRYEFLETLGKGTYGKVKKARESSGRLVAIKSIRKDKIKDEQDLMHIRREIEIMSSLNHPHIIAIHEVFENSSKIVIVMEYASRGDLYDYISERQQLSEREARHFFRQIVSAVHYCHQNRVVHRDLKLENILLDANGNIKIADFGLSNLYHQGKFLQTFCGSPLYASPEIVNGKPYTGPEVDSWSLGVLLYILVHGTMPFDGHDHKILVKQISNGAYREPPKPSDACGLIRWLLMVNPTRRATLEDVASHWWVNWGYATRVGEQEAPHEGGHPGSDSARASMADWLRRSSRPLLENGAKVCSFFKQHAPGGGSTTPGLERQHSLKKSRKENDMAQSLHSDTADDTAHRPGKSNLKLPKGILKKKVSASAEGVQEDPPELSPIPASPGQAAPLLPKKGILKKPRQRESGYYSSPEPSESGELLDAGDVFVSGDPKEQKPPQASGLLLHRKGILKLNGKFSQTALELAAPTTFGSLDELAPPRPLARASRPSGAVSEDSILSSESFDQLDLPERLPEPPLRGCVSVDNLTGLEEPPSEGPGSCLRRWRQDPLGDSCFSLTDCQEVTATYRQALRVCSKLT

Structure (SMILES) | test | conditions | quantity | value
CCCCC(=O)Nc1ccc(-c2ccc3ncn(CCC)c(=O)c3c2)cn1 | binding, competition with immobilised ligand | 0.5 µM | remaining binding | 97%
C[C@H]1CC[C@H](n2c3cnccc3c3cnc(Nc4ccc5c(n4)CCN(C(=O)CO)C5)nc32)CC1 | cell-free assay | 1 µM | remaining signal | 34%
C1=C/COCc2cc(ccc2OCCN2CCCC2)Nc2nccc(n2)-c2cccc(c2)COC/1 | cell-free assay | 0.1 µM | remaining signal | 13%
Cc1cc(O)c(-c2ccc([C@@H](C)CN(C)C)cc2)c2c1[nH]c(=O)c1sccc12 | enzyme activity, inhibitor | 0.1 µM | inhibition | 3.81%
N#Cc1ccc(NC(=O)Nc2ccccc2)cc1 | cell-free assay, competition with immobilised ligand | 25 µM | remaining binding | 77%
CC(C)S(=O)(=O)c1ccc2nccc(Nc3ccc4sc(C5CCCC5)nc4c3)c2c1 | enzyme activity, inhibitor | 1 µM | activity vs control | 121%
C[C@]1(O)CCCN(c2nc(Nc3ccc(S(=O)(=O)N[C@H]4CC[C@H](CN5CCN(c6ccc(C7CCC(=O)NC7=O)cc6F)CC5)CC4)cc3Cl)ncc2C(F)(F)F)C1 (stereo partly drawn) | binding, competition with immobilised ligand | 1 µM | remaining binding | 49%
CN1CCN(C(=O)c2ccc(NC(=O)Nc3ccc(N(C)c4ccnc(Nc5ccc(CS(C)(=O)=O)cc5)n4)cc3)cc2)CC1 | binding | 1 µM | remaining binding | 39%
C=CC(=O)N1CCC([C@@H]2CCNc3c(C(N)=O)c(-c4ccc(Oc5ccccc5)cc4)nn32)CC1 | enzyme activity, inhibitor | 1 µM | inhibition | 24%
COc1ccc2oc(-c3ccc4nc(N)oc4c3)c/c(=N\c3ccccc3NC(=O)CCN)c2c1 | binding | 1 µM | remaining binding | 93%
CO[C@@H]1[C@H](N(C)C(=O)c2ccccc2)C[C@H]2O[C@]1(C)n1c3ccccc3c3c4c(c5c6ccccc6n2c5c31)C(=O)NC4 | enzyme activity, inhibitor | 1 µM | inhibition | 99%
CNS(=O)(=O)c1ccc(Nc2ncc(C(F)(F)F)c(N3CCC[C@](C)(O)C3)n2)c(C)c1 | binding, competition with immobilised ligand | 1 µM | remaining binding | 3.9%
